Screening data from PubChem BioAssay.
PHOSPHO1 block: blocks human PHOSPHO1 phosphatase activity. inhibition, % at 13.3 µM. recombinant PHOSPHO1, absorbance phosphatase assay. 1.1% of 290,000 active; in the data active = inhibition above about 60%
KCNK3 block: human KCNK3 channel inhibition, primary screen; AID 602410; CHO-KCNK3 thallium flux, FluxOR fluorescence; hits give low values; B-score at 10 µM; 0.84% of 340,000 active;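 active = B-score under library mean minus 4 SD, starting fluorescence ratio at most library mean plus 5 SD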;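 also: more negative B-score means stronger inhibition of thallium flux through KCNK3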
KCNK9 inh: human KCNK9 channel inhibition. Q9NPC2. B-score at 10 µM. 1.2% of 310,000 active. HEK293 KCNK9, FluxOR thallium flux fluorescence; hits give low values;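 active = ratio B-score over 3 SD below the library mean, with starting fluorescence within 5 SD of its mean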;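 also: negative B-score means less thallium flux so channel inhibition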
KCNQ1 pot: potentiates or activates the human KCNQ1 potassium channel | P51787 | CHO-K1 KCNQ1, thallium flux FluxOR fluorescence; hits give high values | B-score at 10 µM | 0.35% of 310,000 active | AID 2648;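 active = fluorescence ratio B-score, a plate-corrected score, at least three library SD, with initial intensity B-score within 5 SD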
Target sequence (P51787 whole entry, looked up): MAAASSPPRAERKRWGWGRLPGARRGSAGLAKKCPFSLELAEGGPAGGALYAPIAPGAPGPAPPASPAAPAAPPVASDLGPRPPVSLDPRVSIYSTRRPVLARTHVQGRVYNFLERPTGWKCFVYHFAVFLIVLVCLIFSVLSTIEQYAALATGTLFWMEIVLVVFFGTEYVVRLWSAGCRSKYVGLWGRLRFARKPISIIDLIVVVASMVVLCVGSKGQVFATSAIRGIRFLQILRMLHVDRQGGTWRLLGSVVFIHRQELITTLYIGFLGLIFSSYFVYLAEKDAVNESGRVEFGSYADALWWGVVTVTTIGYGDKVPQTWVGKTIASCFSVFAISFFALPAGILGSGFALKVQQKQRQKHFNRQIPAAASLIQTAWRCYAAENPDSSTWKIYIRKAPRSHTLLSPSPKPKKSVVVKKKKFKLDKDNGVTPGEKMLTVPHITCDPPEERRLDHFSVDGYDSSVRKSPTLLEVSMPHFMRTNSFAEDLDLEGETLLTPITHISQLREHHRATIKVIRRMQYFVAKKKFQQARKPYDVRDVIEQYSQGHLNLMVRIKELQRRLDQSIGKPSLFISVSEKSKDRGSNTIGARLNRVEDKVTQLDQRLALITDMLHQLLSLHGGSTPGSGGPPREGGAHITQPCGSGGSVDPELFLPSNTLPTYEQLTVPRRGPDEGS
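Schedule – 37 °C overnight plating, 90-min dark dye load, 20-min compound pretreatment · System – stable KCNQ1 CHO-K1 line · Probe or stimulus – thallium- and potassium-containing depolarizing buffer · Measured by – kinetic FluxOR fluorescence, 10 s baseline plus 110 s post-stimulus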
KCNQ1 inh: blocks the human KCNQ1 potassium channel; P51787; CHO-K1 KCNQ1, FluxOR thallium flux fluorescence; hits give high values; B-score at 10 µM; 1.3% of 310,000 active;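 active = compounds whose thallium flux B-score, printed positive for inhibition, exceeds three library SD while starting fluorescence stays within three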;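 also: channel opened by potassium depolarization with thallium stimulus after 20 min compound exposure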
hERG rescue: shields human hERG channel from block by proarrhythmic agents; activation (rescue from dofetilide block), less the hit threshold, % at 10 µM; Q12809; CHO-hERG, FluxOR thallium flux, dofetilide IC70 present; 0.51% of 310,000 active;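 active = activation above the mean of controls blocked by dofetilide plus 5 SD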;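 also: thallium influx through hERG after potassium depolarization seen as dye fluorescence rise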
KCNK9 inh conf: human KCNK9 inhibitor confirmation | shares compounds with KCNK9 inh | HEK293 KCNK9 cells, FluxOR thallium flux fluorescence | inhibition, % at 10 µM | 43% of 4,900 active;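 active = thallium signal inhibited by more than 5 SD of the compound-free buffer control wells, on both duplicate plates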;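 also: 0% = assay buffer control wells without compound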
Kir21 sel: mouse Kir2.1 off-target activity of KCNK9 modulators; shares compounds with KCNK9 inh; inhibition, % at 10 µM; AID 492993; 4% of 4,900 active; Kir2.1 cells, FluxOR thallium flux fluorescence;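 active = thallium signal drop more than 5 SD beyond the mean of the no-compound control wells, seen in both duplicate plates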;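 also: signal is fluorescence rise after thallium addition divided by baseline fluorescence; plate controls were assay buffer only for no effect and full block by chlorpromazine control for full effect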
KCNK9 uninduced: non-induced cell nonspecific activity of KCNK9 modulators. shares compounds with KCNK9 inh. non-induced KCNK9-HEK293, FluxOR thallium flux. inhibition, % at 10 µM. 40% of 4,900 active;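 active = thallium signal drop beyond 5 SD of the untreated control mean, on both duplicate plates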;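 also: plate controls were buffer only IC0 wells for no effect and SID17386958 at its maximal inhibitory level for full effect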
* marks the source's active call; other numbers are inactive results; i = inactive; x = not tested or not shown. Shown are actives, neighbours in structure and some others; about 4% of the full set was active somewhere.

SMILES | PHOSPHO1 block | KCNK3 block | KCNK9 inh | KCNQ1 pot | KCNQ1 inh | hERG rescue | KCNK9 inh conf | Kir21 sel | KCNK9 uninduced
COc1ccc(CCN2CC(C(=O)NCc3c(C)n[nH]c3C)CCC2=O)cc1 (configuration not stated) | 32 | i | i | i | i | -1 | x | x | x
Cc1cc(C)nc(SCC(=O)N/N=C/c2cccnc2)n1 | 47 | i | i | i | i | -3 | x | x | x
COc1cccc(-c2ccc3nnc(SCC(=O)Nc4ccc(NC(C)=O)cc4)n3n2)c1 | x | i | i | i | i | -4 | x | x | x
Oc1c(Br)cc(/C=N/n2c(-c3ccccc3)n[nH]c2=S)c(Br)c1O | -28 | x | i | i | i | -10 | x | x | x
COc1ccc(CN2C(=O)C(Cc3ccccc3)Nc3ncnc(N4CCCCC4)c32)cc1 (configuration not stated) | x | i | -13* | i | i | -9 | 54%* | i | 27%*
CC(=O)Nc1ccccc1N(C)S(=O)(=O)c1ccc(C)cc1 | 2 | i | -8.3* | i | i | -8 | i | i | i
Cn1c(CC(=O)NN)c(Sc2ccccc2)c2ccccc21 | 18 | i | i | i | i | -2 | x | x | x
Oc1c(Br)cc(C2N=C(c3ccccc3Cl)NO2)cc1Br (configuration not stated) | 37 | i | i | i | i | -11 | x | x | x
CCOC(=O)C1(Cc2ccccc2)CCN(Cc2cn(CC(=O)OC)c3ccccc23)CC1 | 41 | i | i | i | i | -8 | x | x | x
O=C(NCCc1ccccn1)c1n[nH]c(=O)c2ccccc12 | -4 | i | i | i | i | -5 | x | x | x
CCN(CC)S(=O)(=O)c1cccc(NC(=O)C2SC(=Nc3ccc(C)cc3C)C(C(=O)NC(C)COC)=C2N)c1 (configuration not stated) | 19 | i | i | i | i | -7 | x | x | x
CC1(C)CC(C(CCN(Cc2ccccc2)C(=O)c2ccco2)c2ccc(F)cc2)CCO1 (configuration not stated) | 6 | i | -10* | i | i | -13 | 67%* | i | 50%*
CC(OC(=O)c1cc(Br)ccc1O)C(=O)Nc1ccc(S(=O)(=O)N2CCCC2)cc1 (configuration not stated) | x | i | i | i | i | -5 | x | x | x
O=C(NC(=S)Nc1ccccc1N1CCCC1)c1ccccc1[N+](=O)[O-] | 16 | i | i | i | i | -4 | x | x | x
CCC(C(=O)Nc1ccc(C(=O)O)cc1NC(=O)C(CC)c1ccccc1)c1ccccc1 (configuration not stated) | 8 | i | i | i | i | -2 | x | x | x
COc1cc2nc(Nc3ccc(C)c(Cl)c3)nc(N)c2cc1OC | 23 | i | -16* | i | i | -5 | i | i | i
COc1ccccc1OCC(O)Cn1c(=N)n(Cc2ccccc2)c2ccccc21 (configuration not stated) | 6 | i | i | i | i | -18 | x | x | x
COC(=O)c1ccc(-c2noc(CN(C)CC3CCCCO3)n2)cc1 (configuration not stated) | 10 | i | i | i | i | -8 | x | x | x
CC1=NNC(=O)/C1=C\c1cn(-c2ccccc2)nc1-c1cccs1 | 18 | i | i | i | i | -6 | i | i | i
CC(C)c1cc(CN2CCN(CCC#N)CC2)cc(C(C)C)c1O | 36 | i | i | i | i | -2 | i | i | i
CCC(C)c1ccc(NC(=O)COc2c(F)c(F)c(C(F)(F)F)c(F)c2F)cc1 (configuration not stated) | -16 | i | i | i | i | -17 | i | i | i
Cc1nc2ccc(S(=O)(=O)N(C)CC(=O)NCc3ccc(N(C)C)cc3)cc2s1 | 58 | i | i | i | i | -12 | x | x | x
COc1ccc([N+](=O)[O-])cc1NC(=O)C(C)c1ccccc1 (configuration not stated) | 2 | i | i | i | i | 0 | x | x | x
COc1cccc(/C=C(/C(=O)OCC(=O)NC2CCCC(C)C2C)c2ccccc2)c1 (configuration not stated) | 1 | i | -9.3* | i | 10* | -30 | 43%* | i | 44%*
CCOc1ccc(OCC(=O)N(C)c2c(N)n(Cc3ccccc3)c(=O)[nH]c2=O)cc1 | x | i | i | i | i | -6 | x | x | x
SMILES | PHOSPHO1 block | KCNK3 block | KCNK9 inh | KCNQ1 pot | KCNQ1 inh | hERG rescue | KCNK9 inh conf | Kir21 sel | KCNK9 uninduced
CC(=O)c1ccc(NC(=O)CCC(=O)N2CC(C)Oc3ccc(C)cc32)cc1 (configuration not stated) | 33 | i | i | i | i | -4 | x | x | x
COC(=O)N/N=C(\C)c1ccc(-n2ccnc2)cc1 | 20 | i | i | i | i | -3 | x | x | x
Cc1cc(NC(=O)c2cc(-c3ccccc3Cl)nc3ccccc23)no1 | 28 | i | i | i | i | -12 | x | x | x
NC(=O)c1c(NC(=O)C(=O)N2CCOCC2)sc2c1CCC2 | 13 | i | i | i | i | -5 | x | x | x
CCOC(=O)c1c(CSc2ccccc2)n(C)c2ccc(O)c(CN3CCOCC3)c12 | -26 | i | i | i | i | -28 | x | x | x
COc1cc(/C=C(\C#N)C(=O)c2c(C)[nH]c3ccccc23)cc(OC)c1OC | -4 | i | i | i | i | -16 | x | x | x
O=C(O)CN1C(=O)/C(=C\c2ccccc2OCc2ccc(Cl)cc2)SC1=S | 16 | i | i | i | i | -9 | i | i | i
O=C(Nc1ccc(CN2CCCCC2)cc1)c1cc(Br)ccc1Cl | 54 | i | -8.5* | i | i | -6 | 30%* | i | 37%*
CC(=O)c1cccc(NC(=O)CN2CCc3cc4c(cc3C2C)OCCCO4)c1 (configuration not stated) | 18 | i | i | i | i | -10 | i | i | i
COc1ccccc1C1(O)CCN(CC(=O)Nc2c(C)nn(C)c2C)CC1 | 23 | i | i | i | i | -2 | x | x | x
Cc1ccc(CSc2nc3ccccc3c(=O)[nH]2)cc1 | -10 | i | -9* | i | i | -13 | i | i | 29%*
COc1ccc(-n2nc(C(=O)NCC(=O)N3CCC(C)CC3)c3ccccc3c2=O)cc1Cl | 23 | i | i | i | i | -8 | i | i | i
O=C(Nc1cccc(-c2nc3ncccc3o2)c1)c1cc2ccccc2o1 | 11 | i | -8.3* | i | i | -22 | 66%* | i | i
